HCV NS3 hel inh – HCV NS3 helicase inhibition. NS3 helicase DNA unwinding, Cy5 molecular beacon fluorescence. inhibition, % at 10.9 µM. hit rate 0.56% among 290,000;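 active = inhibition above the mean of all tested compounds plus 3 SD, set per campaign, cut at about 35% in these data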
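Material: hepatitis C virus NS3 helicase domain fragment enzyme; measured by: Cy5 fluorescence, 0 and 60 min reads; control set: DMSO and thioflavine S; incubation: 60 min unwinding reaction at 25 °C after ATP addition; read-out basis: % inhibition from 60/0 min fluorescence ratio, DMSO 0%, thioflavine S 100%; repeats: singlicate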
DNA FID counter – displaces DNA intercalator in HCV helicase counter-screen; DNA fluorescent intercalator displacement, fluorescence; inhibition, % at 7.9 µM; hit rate 0.17% among 290,000; AID 1845; in the data active = inhibition above about 37%;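 also: higher means more ethidium bromide displaced from hairpin DNA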
DAGLB inhibitor – blocks human DAGLB lipase activity | hit rate 0.059% among 340,000 | inhibition, % at 5.17 µM | HEK293T DAGLB membrane lysate, EnzChek fluorogenic substrate; in the data active = inhibition above about 34%
GPR7 antag – human neuropeptides B/W receptor 1 antagonism; inhibition, % at 4.4 µM; GPR7-expressing cells, fluorescence antagonist assay; P48145; hit rate 1.1% among 290,000; in the data active = inhibition above about 16%, passing the limit was not always enough;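 also: cells stimulated with the agonist NPW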
core dimer inh – HCV core protein dimerization inhibition; TR-FRET GST/Flag-core106 dimerization, 1536-well; inhibition, % at 5 µM; hit rate 0.33% among 300,000;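 active = inhibition above the mean of all tested compounds plus 3 SD, set per screening campaign, cut at about 45% in these data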
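test system = GST/Flag-tagged HCV core106 proteins | probe or stimulus = Eu donor and XL665 acceptor anti-tag antibodies | times = compound-protein-antibody incubation 4 h at 22.5 °C | signal = TR-FRET, excitation 340 nm, emission 617 and 671 nm | measure = percent inhibition of core106 dimerization signal | controls = wells lacking GST-core106 and wells with excess unlabelled core106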
GRK2 aptamer HTS – human GRK2 inhibition via aptamer displacement; P25098; bead flow cytometry, FAM-aptamer displacement from GRK2; inhibition of aptamer binding, % at 10 µM; hit rate 0.59% among 330,000; AID 488847;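 active = inhibition of aptamer binding above 40%, roughly 3 SD of noise, on plates passing a quality check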;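 also: median bead fluorescence of bound FAM aptamer so fluorescent compounds give negative values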
Target sequence (P25098 whole entry, looked up): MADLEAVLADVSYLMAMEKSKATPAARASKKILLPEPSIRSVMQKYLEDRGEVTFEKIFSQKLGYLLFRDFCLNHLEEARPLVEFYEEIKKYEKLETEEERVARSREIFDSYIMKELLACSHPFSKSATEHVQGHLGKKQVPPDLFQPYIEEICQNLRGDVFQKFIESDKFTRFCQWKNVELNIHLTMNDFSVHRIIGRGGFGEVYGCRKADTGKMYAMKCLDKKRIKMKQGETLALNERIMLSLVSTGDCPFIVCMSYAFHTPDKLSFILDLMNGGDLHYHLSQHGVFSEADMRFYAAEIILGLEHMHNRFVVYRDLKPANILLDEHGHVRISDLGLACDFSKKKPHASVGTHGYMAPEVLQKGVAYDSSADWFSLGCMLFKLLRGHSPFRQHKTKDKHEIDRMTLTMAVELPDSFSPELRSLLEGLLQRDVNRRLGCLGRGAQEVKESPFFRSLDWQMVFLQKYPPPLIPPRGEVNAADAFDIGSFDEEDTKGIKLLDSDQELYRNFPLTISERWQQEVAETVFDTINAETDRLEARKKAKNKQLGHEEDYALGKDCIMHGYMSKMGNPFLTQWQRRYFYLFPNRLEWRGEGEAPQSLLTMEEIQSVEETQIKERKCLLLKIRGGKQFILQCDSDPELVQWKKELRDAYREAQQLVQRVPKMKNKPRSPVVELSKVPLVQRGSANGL
GPR7 antag cf – human GPR7 antagonism, confirmation assay | shares compounds with GPR7 antag | GPR7-expressing cells, calcium fluorescence antagonist mode | inhibition, % at 4.4 µM | hit rate 52% among 2,400; in the data active = inhibition above about 24%;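 also: stimulated with the GPR7 agonist NPW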
MCHR1 antagonist – counter-screen for GPR7 antagonists: antagonists of human MCHR1. hit rate 62% among 2,400. inhibition, % at 4.4 µM. shares compounds with GPR7 antag. MCHR1-expressing cells, fluorescence antagonist assay; in the data active = inhibition above about 22%
Each line names hits and unclear results; the compound was inactive in the other large screens (follow-up assays come after a bar, where shown). This is a sample that favours compounds with a hit; in the whole collection about 2.2% have one here.

Cc1cc2nnc(SCC(=O)OC(C)C)n2c2ccccc12	none
C/C(=N\O)c1noc(C)c1C(=O)Nc1nccs1	none
O=C(NCc1ccccc1)c1c(Cl)nc(Cl)c(Cl)c1Cl	GPR7 antag 76 | GPR7 antag cf 87 | MCHR1 antagonist 45
CC(C)COc1ccc(-c2nnc(-c3ccco3)o2)cc1	none
O=C(Nc1ccc2c(c1)CCCN2C(=O)c1cccs1)c1c(F)cccc1F	none
O=C(CSc1ccc(S(=O)(=O)N2CCCCC2)cn1)Nc1ccccc1Br	none (no result: HCV NS3 hel inh, DNA FID counter, GPR7 antag, core dimer inh)
CN(C)c1ccc(-c2nnn(CC(=O)NCc3ccc4c(c3)OCO4)n2)cc1	GPR7 antag 24.0 | GPR7 antag cf inactive | MCHR1 antagonist inactive
N#CCC(=O)N/N=C\c1cc(Br)ccc1OC/C=C/c1ccccc1	none (no result: core dimer inh)
Cc1ccc2[nH]c(C(=O)N3CCOCC3)cc2c1	none
CCNC(=S)N1CCN(c2ccc([N+](=O)[O-])cc2)CC1	GPR7 antag 27.2 | GPR7 antag cf inactive | MCHR1 antagonist inactive
CC1(C)CC(C(CCN(Cc2ccccc2)C(=O)c2ccco2)c2ccc(F)cc2)CCO1 (centres undefined)	GPR7 antag 31 | GPR7 antag cf 37 | MCHR1 antagonist 60
Cc1cc(N2C(=O)C(O)=C(C(=O)c3cc4ccccc4o3)C2c2cccc(Cl)c2)no1 (centres undefined)	none
CCOC(=O)c1ccccc1NC(=O)COC(=O)CSc1ccccc1	none (no result: HCV NS3 hel inh, DNA FID counter, GPR7 antag)
O=C(Nc1ccc(Cl)c(Cl)c1)c1ccc2c(c1)OCO2	GPR7 antag 27.2 | GPR7 antag cf inactive | MCHR1 antagonist 31.6
CCOC(=O)c1c(-c2ccccc2)oc2ccc(OCC(O)CNCCN(C)C)cc12 (centres undefined)	DNA FID counter 51.1, GPR7 antag 72.3 | GPR7 antag cf 60.0 | MCHR1 antagonist 69.3
CCOC(=O)CSC1=NC(=O)/C(=C/c2ccc(OC)cc2)S1	GPR7 antag 29 | GPR7 antag cf 72 | MCHR1 antagonist 72
COc1ccc(Cn2nnnc2C(c2ccccn2)N2CCN(c3cc(Cl)ccc3C)CC2)cc1 (centres undefined)	none
c1ccc(CCc2nn3c(Cn4cnc5ccccc54)nnc3s2)cc1	GPR7 antag 23 | GPR7 antag cf inactive | MCHR1 antagonist 28
CCOC(=O)C(C(=O)OCC)C(C[N+](=O)[O-])c1ccccc1 (centres undefined)	none
C1=CCC(CN2CCN(C3CCCCCC3)CC2)CC1 (centres undefined)	GPR7 antag 30 | GPR7 antag cf inactive | MCHR1 antagonist 38
CCN1/C(=C2\OC(=S)N(C)C2=O)C=Cc2ccccc21	none
COc1ccc(-c2c(C)c3cc(O)ccc3oc2=O)cc1OC	GPR7 antag 25 | GPR7 antag cf inactive | MCHR1 antagonist inactive
CCOC(=O)c1cn[nH]c1NC(=S)Nc1ccc(OC)cc1	GPR7 antag 30 | GPR7 antag cf 26 | MCHR1 antagonist inactive
CN(CCCC1CCCC1)C(=O)CC1C(=O)NCCN1Cc1ccc(F)cc1 (centres undefined)	none
C#CCOCCOCCOCCNc1nc(N2CCN(C(=O)[C@H](CCC(=O)O)n3cc(C(N)CO)nn3)CC2)nc(N2CCN(C(=O)[C@H](Cc3cc4ccccc4[nH]3)n3cc(C(N)[C@H](C)CC)nn3)CC2)n1 (some centres undefined)	none
CC(C)(C)n1nc2c(c1NC(=O)c1ccccc1)CS(=O)(=O)C2	none
COC(=O)c1sc(N)c(C(=O)OC)c1COC(=O)c1c(C)noc1C	GPR7 antag 23 | GPR7 antag cf inactive | MCHR1 antagonist inactive
COc1cc2c(cc1NC(=O)CN1C(=O)NC3(CCc4ccccc43)C1=O)oc1ccccc12 (centres undefined)	GPR7 antag 33 | GPR7 antag cf 59 | MCHR1 antagonist 57
Fc1ccc(C(c2nnnn2Cc2ccccc2)N2CCSCC2)cc1 (centres undefined)	none
Clc1ccccc1/C=C/c1ccnc2ccccc12	none | GPR7 antag cf inactive | MCHR1 antagonist inactive
CN1C(=O)/C(=C\c2ccc(N(C)C)cc2)OC1=S	GPR7 antag 44 (no result: core dimer inh) | GPR7 antag cf 44 | MCHR1 antagonist 52
Cc1ccc(CN(c2ccc(C(=O)N3CCc4ccccc4C3)cc2)S(C)(=O)=O)cc1	GPR7 antag 33.3 | GPR7 antag cf 31.6 | MCHR1 antagonist 47.4
COc1ccccc1OCCn1c(=O)sc2ccccc21	none
COc1ccccc1NC(=O)CN1CCC(C(=O)c2ccc(F)cc2)CC1	none
CCCCn1c(N)c(N(CC(C)C)C(=O)C2CCN(C(=O)c3ccc(F)cc3)CC2)c(=O)[nH]c1=O	none
CN(C)c1cccc(C(=O)NCc2ccc3c(c2)OCO3)c1	GPR7 antag 36.2 | GPR7 antag cf inactive | MCHR1 antagonist inactive
COc1ccccc1OCCNC(=O)c1cccc(S(=O)(=O)N2CC(C)OC(C)C2)c1 (centres undefined)	none
CC1Sc2ccc(S(=O)(=O)CCC(=O)N3CCCC3)cc2NC1=O (centres undefined)	none
CCNC(=O)NC(=O)C(C)OC(=O)c1oc2ccc(OC)cc2c1C (centres undefined)	GPR7 antag 38 | GPR7 antag cf inactive | MCHR1 antagonist inactive
COc1cc(C2/C(=C(\O)c3ccc4c(c3)OCCO4)C(=O)C(=O)N2Cc2ccco2)cc(OC)c1OC (centres undefined)	none (no result: core dimer inh)
CCC(=O)C1CCCN(C(=O)c2cccc(OC3CCN(S(C)(=O)=O)CC3)c2)C1 (centres undefined)	none
c1ccc(NC2=NCCN2CC2CCCCCC2)cc1	none (no result: HCV NS3 hel inh, DNA FID counter, GPR7 antag)
Cc1ccc(OCC(=O)Nc2ccccc2-c2ccccc2)cc1	none
C[C@H](NC(=O)CCCOc1ccc(Cl)cc1Cl)c1nnc2ccccn12	none
O=C(Cc1cccs1)N1CCN(S(=O)(=O)c2ccccc2)CC1	none
O=C(CSc1nc2ccccc2c(=O)n1-c1ccc(F)cc1)Nc1ccc(N2CCOCC2)cc1	none
COc1ccc(-c2cc3ccc(O)cc3oc2=O)cc1OC	none
COc1ccc(CN(C)Cc2nc(Cc3cccc(F)c3)no2)c2cccnc12	GPR7 antag 29.8 | GPR7 antag cf inactive | MCHR1 antagonist 42.9
CCOc1ccc(S(=O)(=O)Nc2cc(OC)ccc2OC)cc1	GPR7 antag 22.9 | GPR7 antag cf inactive | MCHR1 antagonist 33.9
CCN(CC)S(=O)(=O)c1ccc(NC(=O)c2ccc(N(C)S(C)(=O)=O)cc2)cc1	GPR7 antag 32 | GPR7 antag cf 44 | MCHR1 antagonist 58
CCOC(=O)N1CCN(CC(O)COc2ccccc2C(C)C)CC1 (centres undefined)	none
Cc1cc(NC(=O)c2ccc(Br)c([N+](=O)[O-])c2)no1	GPR7 antag 22 | GPR7 antag cf inactive | MCHR1 antagonist inactive
COc1cccc(OCc2cc(C(=O)NCc3cnc4ccccn34)no2)c1	GPR7 antag 30 | GPR7 antag cf 33 | MCHR1 antagonist 48

Screening data: PubChem BioAssay, several laboratories
